The values below come from ChEMBL document CHEMBL1833940, “Discovery of 3-(2,6-dichloro-3,5-dimethoxy-phenyl)-1-{6-[4-(4-ethyl-piperazin-1-yl)-phenylamino]-pyrimidin-4-yl}-1-methyl-urea (NVP-BGJ398), a potent and selective inhibitor of the fibroblast growth factor receptor family of receptor tyrosine kinase” (J Med Chem, 2011).

What is called pIC50 is the negative decadic logarithm of the IC50, by convention in mol/L. As usually defined, the Cmax is the peak of the concentration-time curve.

For data set [1], the system named is Rattus norvegicus. Put plainly: Toxicity in nude Rowett rat xenografted with human RT112 cells assessed as morbidity at 5 mg/kg, po qd administered for 20 days. To be noted: in vivo, 480 h. On the set-up: dose 5 mg/kg, route oral. The format is organism-based, RT-112. The procedure, abridged:
(§1)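 Female nude Rowett rats carried subcutaneous RT112 tumors (1 × 10^6 cells in Matrigel), starting at about 100 mm3. The monophosphate salt was gavaged daily for 20 days at 5, 10 or 15 mg/kg (free base) in acetate buffer pH 4.6/PEG300 (1:1), n = 8. Body weight and morbidity were monitored; ANOVA with Dunnett's test.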
For orientation: A xenograft is tissue or cells of one species grown in another, often human tumour cells in immunodeficient mice.

The target in data set [2] is Protein kinase C alpha type (Homo sapiens, UniProt P17252). Put plainly: Inhibition of recombinant PKCalpha. The method, boiled down:
(§2)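 Purified recombinant kinases under optimized conditions with peptide substrates. ATP was set at each kinase's Km. Phosphorylation was read by microfluidic mobility-shift separation of substrate and product; IC50 determined.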

Data set [3] concerns the target Aurora kinase A (Homo sapiens, UniProt O14965). Put plainly: Inhibition of recombinant Aurora A. The procedure, abridged: (§3)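 Purified recombinant kinases under optimized conditions, with peptide substrates and ATP at each kinase's Km. Phosphorylation was read out by microfluidic mobility shift, and IC50 values were obtained.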
Data set [4] deals with Tyrosine-protein kinase receptor UFO (Homo sapiens, UniProt P30530). In words: Inhibition of recombinant AXL. The procedure, abridged:
as §3

The subject of data set [5] is RT-112. Put plainly: Antitumor activity against human RT112 cells xenografted in nude Rowett rat assessed as tumour stasis at 5 mg/kg, po qd administered for 20 days. Format: functional, organism-based. Also noted: dose 5 mg/kg. The procedure, abridged: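 Female nude Rowett rats aged 6–9 weeks were given 1×10^6 RT112 cells subcutaneously in HBSS/50% Matrigel. Treatment began at about 100 mm3 mean tumor volume (n = 8): monophosphate salt in acetate buffer pH 4.6/PEG300 (1:1) by gavage, 5 mL/kg, at 5, 10, 15 mg/kg/qd free base for 20 days. Tumors were measured by caliper (L×W×H×π/6). Readouts were T/C and % regression from start volume.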

For data set [6], the target named is Serine/threonine-protein kinase N2 (Homo sapiens, UniProt Q16513). Put plainly: Inhibition of recombinant PKN2. The procedure, abridged: as §2
In data set [7] the target is Proto-oncogene tyrosine-protein kinase receptor Ret (Homo sapiens, UniProt P07949). Put plainly: Inhibition of recombinant RET. The method, boiled down:
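Purified recombinant kinases were tested under optimized conditions with peptide substrates. ATP was set at each kinase's Km. Phosphorylation was read out by microfluidic mobility shift, and IC50 values were determined.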

The test system of data set [8] is Tumour. Put plainly: Drug uptake in tumour of nude Rowett rat bearing human RT112 cells at 4.25 mg/kg, po administered as a single dose after 24 hrs by LC-MS/MS analysis. The format is ADME, organism-based, Neoplasm, RT-112. On the set-up: dose 4.25 mg/kg, route oral. To be noted: in vivo. The method, boiled down:
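Nude Rowett rats bearing subcutaneous RT112 tumors (n = 4) received a single gavage of monophosphate salt at 4.25 or 8.51 mg/kg free base in acetate buffer pH 4.6/PEG300. Tumors were collected at intervals after dosing, frozen and homogenized in an equal volume of ice-cold PBS. Compound levels were measured by LC-MS/MS (LOQ 3 ng/mL).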

For data set [9], the target named is Mitogen-activated protein kinase 12 (Homo sapiens, UniProt P53778). Put plainly: Inhibition of recombinant p38-gamma. The method, boiled down: as §2
The test system of data set [10] is Rattus norvegicus. Put plainly: Toxicity in nude Rowett rat xenografted with human RT112 cells assessed as body weight loss at 5 mg/kg, po qd administered for 20 days. The format is organism-based, RT-112. Also noted: dose 5 mg/kg, route oral. To be noted: in vivo, 480 h. The method, boiled down:
as §1

Data set [11] can be described thus: Cmax in plasma of RT112/luc1 cells implanted athymic nude mouse at 5 mg/kg, iv by LC/MS/MS analysis. The format is ADME, organism-based. On the set-up: dose 5 mg/kg, route intravenous. The procedure, abridged:
(§4)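 Female athymic nude mice carried subcutaneous RT112/luc1 tumors (5×10^6 cells, 50% Matrigel; about 300–400 mm3). Dosing was either 5 mg/kg iv by tail vein in NMP/PEG200 (1:9) or 20 mg/kg oral suspension in PEG300/D5W (2:1). Groups of mice (n = 4) were sacrificed at 0.083–24 h. Plasma and tumor levels were measured by LC-MS/MS (LOQ 5 ng/mL, 10 ng/g).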

Data set [12] concerns the target Tyrosine-protein kinase HCK (Homo sapiens, UniProt P08631). In words: Inhibition of recombinant HCK. The method, boiled down: as §2
The subject of data set [13] is RT-112. Put plainly: Antitumor activity against human RT112 cells xenografted in athymic nude mouse assessed as tumor growth inhibition at 10 mg/kg, po administered for 12 days. Format: functional, organism-based. Also noted: dose 10 mg/kg. The procedure, abridged: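 Female HsdNpa:Athymic Nude-nu mice received RT112/luc1 cells (luciferase retroviral line; about 1–2×10^5 cells) into the bladder lumen. Oral treatment started 14 days after inoculation: suspension in PEG300/D5W (2:1) at 10 or 30 mg/kg/qd for 12 days. Tumor burden was measured by IVIS bioluminescence 10 min after iv D-luciferin. T/C was computed from change in light emission; ANOVA with Dunnett's test.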

The target of data set [14] is Serine/threonine-protein kinase PAK 2 (Homo sapiens, UniProt Q13177). In words: Inhibition of recombinant PAK2. The method, boiled down:
as §2

Data set [15] can be described thus: Cmax in Wistar rat at 10 mg/kg, po by LC-MS/MS analysis. The format is ADME, organism-based. Also noted: dose 10 mg/kg, route oral. To be noted: in vivo. The procedure, abridged:
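Female Wistar rats received either an iv femoral-vein dose of 5 mg/kg in NMP/PEG200 (1:9) or an oral dose of monophosphate salt at 10 mg/kg (free base) in acetate buffer pH 4.6/PEG300. Plasma was sampled by sublingual bleeding at 0.083–24 h (n = 4 staggered, or n = 3–4 serial). Plasma levels were measured by LC-MS/MS (LOQ 10 ng/mL).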

The subject of data set [16] is Rattus norvegicus. In words: Inhibition of FGFR autophosphorylation in RT112 tumor bearing nude rowett rat assessed as decrease in pFRS2 concentration at 4.25 mg/kg, po administered as a single dose by Western blot analysis. Format: functional, organism-based. Also noted: dose 4.25 mg/kg. The procedure, abridged:
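RT112 tumor-bearing nude Rowett rats (n = 4) received a single oral dose of monophosphate salt at 4.25 or 8.51 mg/kg free base. Tumors were collected at time points up to 24 h and lysed in Tris/Triton buffer with vanadate and protease inhibitors. Western blots were run for pFRS2(Tyr196) and pMAPK, with total FRS2, total MAPK or β-tubulin as loading controls.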
On the technique in general: A western blot detects proteins with antibodies after separation by electrophoresis.

The nature of data set [17]: Half life in tumor of RT112/luc1 cells implanted in athymic nude mouse at 5 mg/kg, iv by LC/MS/MS analysis. Also noted: dose 5 mg/kg, route intravenous. The format is ADME, organism-based, Neoplasm. The method, boiled down:
as §4

The nature of data set [18]: Apparent terminal half life in Wistar rat at 10 mg/kg, po by LC-MS/MS analysis. On the set-up: dose 10 mg/kg, route oral. The format is ADME, organism-based. To be noted: in vivo, read-out: t1/2 lambda z (converted). The method, boiled down:
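Female Wistar rats. IV: 5 mg/kg into the femoral vein as a solution in NMP/PEG200 (1:9, v/v). Oral: monophosphate salt at 10 mg/kg (free base equivalents) as a solution in acetic acid–acetate buffer pH 4.6/PEG300. Plasma was taken by sublingual bleeding at 0.083–24 h, from staggered groups (n = 4) or one sequentially bled group. Assayed by LC-MS/MS (LOQ 10 ng/mL); noncompartmental analysis.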

Data set [19] deals with Insulin-like growth factor 1 receptor (Homo sapiens, UniProt P08069). Put plainly: Inhibition of recombinant IGF1R. The procedure, abridged:
as §2

Data set [20] addresses Mitogen-activated protein kinase kinase kinase 8 (Homo sapiens, UniProt P41279). Put plainly: Inhibition of recombinant COT. The method, boiled down:
as §3

Data set [21] relates to Tumour. In words: Dose normalized AUC in tumor of RT112/luc1 cells implanted athymic nude mouse at 5 mg/kg, iv by LC/MS/MS analysis. Also noted: dose 5 mg/kg, route intravenous. The format is ADME, organism-based, Neoplasm. To be noted: in vivo. The procedure, abridged: as §4
Data set [22] concerns the target Serine/threonine-protein kinase N1 (Homo sapiens, UniProt Q16512). Put plainly: Inhibition of recombinant PKN1. The procedure, abridged:
as §2

Data set [23] deals with Vascular endothelial growth factor receptor 2 (Homo sapiens, UniProt P35968). Put plainly: Inhibition of recombinant VEGFR2. The procedure, abridged: as §3

pIC50: −log10 of the molar value. Activity calls are given as the source filed them. The calls are words filed in the database; no cut-off is given here. Where only a bound is given, the exact number is not on record here.

Chain of Serine/threonine-protein kinase N2 (Q16513 whole entry): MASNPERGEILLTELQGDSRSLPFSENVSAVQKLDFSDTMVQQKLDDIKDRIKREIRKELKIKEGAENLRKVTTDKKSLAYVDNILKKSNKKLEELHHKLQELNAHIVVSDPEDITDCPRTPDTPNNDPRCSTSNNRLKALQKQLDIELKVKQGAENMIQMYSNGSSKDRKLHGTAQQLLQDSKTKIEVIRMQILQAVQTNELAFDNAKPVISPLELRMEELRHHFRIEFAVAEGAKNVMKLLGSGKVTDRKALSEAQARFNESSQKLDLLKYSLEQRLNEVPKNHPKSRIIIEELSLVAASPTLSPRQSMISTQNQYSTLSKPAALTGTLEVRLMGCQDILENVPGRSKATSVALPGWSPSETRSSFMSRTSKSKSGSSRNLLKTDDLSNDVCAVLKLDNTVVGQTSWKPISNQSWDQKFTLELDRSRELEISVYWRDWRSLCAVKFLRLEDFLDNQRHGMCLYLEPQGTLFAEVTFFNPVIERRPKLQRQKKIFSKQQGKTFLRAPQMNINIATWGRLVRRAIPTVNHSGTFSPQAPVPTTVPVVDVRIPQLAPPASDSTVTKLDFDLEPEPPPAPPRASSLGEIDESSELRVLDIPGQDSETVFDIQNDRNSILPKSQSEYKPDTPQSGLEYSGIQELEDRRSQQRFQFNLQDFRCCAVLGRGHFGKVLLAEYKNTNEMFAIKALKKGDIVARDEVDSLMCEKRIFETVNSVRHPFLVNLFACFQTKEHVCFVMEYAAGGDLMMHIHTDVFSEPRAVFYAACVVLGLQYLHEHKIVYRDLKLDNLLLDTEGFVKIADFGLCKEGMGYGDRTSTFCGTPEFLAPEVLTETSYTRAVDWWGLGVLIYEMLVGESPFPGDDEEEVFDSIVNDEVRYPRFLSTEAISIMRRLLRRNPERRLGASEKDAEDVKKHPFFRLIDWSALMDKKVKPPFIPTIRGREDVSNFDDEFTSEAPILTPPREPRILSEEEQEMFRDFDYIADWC
Chain of Serine/threonine-protein kinase PAK 2 (Q13177 whole entry): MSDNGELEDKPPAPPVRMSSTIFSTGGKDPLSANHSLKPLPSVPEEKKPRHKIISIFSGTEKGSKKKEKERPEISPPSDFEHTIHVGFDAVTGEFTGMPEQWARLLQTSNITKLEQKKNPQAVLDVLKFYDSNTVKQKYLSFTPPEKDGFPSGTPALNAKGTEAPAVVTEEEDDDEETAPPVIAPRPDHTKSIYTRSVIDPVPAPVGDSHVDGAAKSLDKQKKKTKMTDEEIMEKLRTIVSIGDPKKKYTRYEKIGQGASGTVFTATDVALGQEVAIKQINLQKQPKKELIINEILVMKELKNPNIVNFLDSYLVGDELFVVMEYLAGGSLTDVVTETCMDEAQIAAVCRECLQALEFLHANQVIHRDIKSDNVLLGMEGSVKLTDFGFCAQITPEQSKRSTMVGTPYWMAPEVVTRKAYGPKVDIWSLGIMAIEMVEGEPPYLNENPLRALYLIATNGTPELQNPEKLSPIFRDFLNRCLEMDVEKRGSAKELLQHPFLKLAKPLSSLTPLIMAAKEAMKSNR
Chain of Tyrosine-protein kinase HCK (P08631 whole entry): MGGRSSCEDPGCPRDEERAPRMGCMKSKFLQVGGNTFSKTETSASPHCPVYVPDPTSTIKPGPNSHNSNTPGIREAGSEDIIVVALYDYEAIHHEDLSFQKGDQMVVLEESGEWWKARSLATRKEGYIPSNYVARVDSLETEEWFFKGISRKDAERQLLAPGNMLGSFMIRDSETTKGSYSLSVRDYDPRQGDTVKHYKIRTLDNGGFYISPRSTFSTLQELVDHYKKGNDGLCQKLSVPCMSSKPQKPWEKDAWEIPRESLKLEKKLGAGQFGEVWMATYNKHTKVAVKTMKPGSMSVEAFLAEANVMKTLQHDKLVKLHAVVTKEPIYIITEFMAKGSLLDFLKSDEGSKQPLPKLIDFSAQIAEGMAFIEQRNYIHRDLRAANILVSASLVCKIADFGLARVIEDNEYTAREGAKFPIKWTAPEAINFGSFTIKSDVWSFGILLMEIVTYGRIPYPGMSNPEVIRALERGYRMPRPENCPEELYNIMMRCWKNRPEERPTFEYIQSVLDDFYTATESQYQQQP
Chain of Insulin-like growth factor 1 receptor (P08069 31-736 limits assumed): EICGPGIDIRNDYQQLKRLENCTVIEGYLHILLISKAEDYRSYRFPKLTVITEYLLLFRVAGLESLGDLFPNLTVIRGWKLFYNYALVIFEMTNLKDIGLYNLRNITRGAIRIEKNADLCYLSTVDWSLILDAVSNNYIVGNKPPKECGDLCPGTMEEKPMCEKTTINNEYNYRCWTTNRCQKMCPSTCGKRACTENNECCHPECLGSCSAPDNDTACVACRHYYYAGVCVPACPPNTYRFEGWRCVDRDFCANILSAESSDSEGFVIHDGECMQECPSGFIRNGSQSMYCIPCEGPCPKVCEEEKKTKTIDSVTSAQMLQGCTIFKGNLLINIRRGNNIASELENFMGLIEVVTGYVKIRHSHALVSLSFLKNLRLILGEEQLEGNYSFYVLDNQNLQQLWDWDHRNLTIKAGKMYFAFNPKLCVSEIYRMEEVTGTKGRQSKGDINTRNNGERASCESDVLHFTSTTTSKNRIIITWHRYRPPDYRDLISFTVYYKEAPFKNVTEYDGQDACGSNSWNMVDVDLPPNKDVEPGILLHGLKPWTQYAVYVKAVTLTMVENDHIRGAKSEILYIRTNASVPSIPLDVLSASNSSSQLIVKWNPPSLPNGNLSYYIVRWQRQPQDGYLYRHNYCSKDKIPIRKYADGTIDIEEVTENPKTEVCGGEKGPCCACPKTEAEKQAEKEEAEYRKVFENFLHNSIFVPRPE
Chain of Insulin-like growth factor 1 receptor (P08069 741-1367 limits assumed): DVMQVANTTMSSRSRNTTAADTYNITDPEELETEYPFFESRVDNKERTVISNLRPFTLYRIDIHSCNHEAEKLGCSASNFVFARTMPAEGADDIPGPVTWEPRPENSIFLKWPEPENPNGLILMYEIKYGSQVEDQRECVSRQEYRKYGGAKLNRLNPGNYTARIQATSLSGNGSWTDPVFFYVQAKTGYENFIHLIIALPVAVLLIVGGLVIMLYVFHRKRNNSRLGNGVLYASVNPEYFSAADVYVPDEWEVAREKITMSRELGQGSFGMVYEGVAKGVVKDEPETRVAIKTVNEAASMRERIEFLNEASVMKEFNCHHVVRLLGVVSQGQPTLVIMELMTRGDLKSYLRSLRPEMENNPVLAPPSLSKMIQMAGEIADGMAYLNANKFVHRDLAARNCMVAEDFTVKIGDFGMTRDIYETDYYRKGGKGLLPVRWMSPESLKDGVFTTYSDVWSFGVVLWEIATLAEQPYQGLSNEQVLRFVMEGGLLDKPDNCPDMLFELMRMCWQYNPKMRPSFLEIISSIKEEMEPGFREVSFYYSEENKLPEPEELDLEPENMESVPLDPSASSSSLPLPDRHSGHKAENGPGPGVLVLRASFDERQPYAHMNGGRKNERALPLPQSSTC
Chain of Serine/threonine-protein kinase N1 (Q16512 whole entry): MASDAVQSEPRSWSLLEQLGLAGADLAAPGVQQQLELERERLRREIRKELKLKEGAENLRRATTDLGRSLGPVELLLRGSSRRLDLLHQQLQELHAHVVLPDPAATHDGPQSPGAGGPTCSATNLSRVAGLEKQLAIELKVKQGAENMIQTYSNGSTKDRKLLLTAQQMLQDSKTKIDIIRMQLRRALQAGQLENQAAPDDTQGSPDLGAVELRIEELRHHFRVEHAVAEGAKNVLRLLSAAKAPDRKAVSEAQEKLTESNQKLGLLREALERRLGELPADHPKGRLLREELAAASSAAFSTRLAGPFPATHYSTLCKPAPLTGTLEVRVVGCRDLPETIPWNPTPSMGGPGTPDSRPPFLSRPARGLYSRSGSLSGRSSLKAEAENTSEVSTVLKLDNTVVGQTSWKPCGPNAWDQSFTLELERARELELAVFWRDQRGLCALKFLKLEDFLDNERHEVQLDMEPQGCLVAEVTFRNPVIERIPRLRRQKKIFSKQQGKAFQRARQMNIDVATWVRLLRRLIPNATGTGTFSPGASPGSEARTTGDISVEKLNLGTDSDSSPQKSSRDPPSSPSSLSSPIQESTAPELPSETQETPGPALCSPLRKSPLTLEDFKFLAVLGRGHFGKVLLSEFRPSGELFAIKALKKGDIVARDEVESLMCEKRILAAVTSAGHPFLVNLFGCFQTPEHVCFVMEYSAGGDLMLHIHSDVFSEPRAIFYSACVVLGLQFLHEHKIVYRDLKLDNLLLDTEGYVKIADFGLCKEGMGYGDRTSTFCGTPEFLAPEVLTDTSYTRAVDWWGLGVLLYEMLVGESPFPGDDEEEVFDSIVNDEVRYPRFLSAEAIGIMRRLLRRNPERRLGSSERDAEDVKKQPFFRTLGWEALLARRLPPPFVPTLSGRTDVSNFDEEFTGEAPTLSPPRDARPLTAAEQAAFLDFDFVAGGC

Consider `CCN1CCN(c2ccc(Nc3cc(N(C)C(=O)Nc4c(Cl)c(OC)cc(OC)c4Cl)ncn3)cc2)CC1.O=P(O)(O)O` [INFIGRATINIB PHOSPHATE], for which the Activity entry in data set [1] and in data set [10] was “Non-toxic” in each case. Further, the pIC50 in data set [2], in [3], in data set [4], in [6], in [7] and in data set [9] was less than 5.00 each time. The pIC50 was less than 5.00 in [12]; less than 5.00 in data set [14]; less than 5.00 in data set [19]; less than 5.00 in data set [20]; less than 5.00 in data set [22]; 6.74 in data set [23]. Moreover, the outcome in [5] was Active. The compound also gave a Drug uptake in [8] of 0.12 nmol/g. For the same compound, the Cmax in data set [11] came out at 860 nM; in data set [15], 260 nM. For the same compound, the inhibition entry in data set [13] and in data set [16] was “Active” each time. In addition, the half-life in [17] was 6.7 h; in data set [18], 4.8 h. Also, the AUC/dose in [21] came to 4.8 nmol·h/g.
